# ChEMBL document CHEMBL2146400, “Antiophidic solanidane steroidal alkaloids from Solanum campaniforme” (J Nat Prod, 2011)
# Activity calls are given as the source filed them. No cut-off for these calls is given here.
# Key:
# [1] = test system: SF-295; assay: Antiproliferative activity against human SF295 cells; type: functional, cell-based
# [2] = biological target: T1, Basic phospholipase A2 homolog BnSP-7 (Bothropoides pauloensis) (UniProt Q9IAT9); assay: Inhibition of Phospholipase A2 Asp49 in Bothropoides pauloensis at 1:1 venom to drug ratio incubated up to 40 mins using 4N3OBA substrate by multiwell plate reader method; settings: Bothrops pauloensis
# T1 sequence (whole entry): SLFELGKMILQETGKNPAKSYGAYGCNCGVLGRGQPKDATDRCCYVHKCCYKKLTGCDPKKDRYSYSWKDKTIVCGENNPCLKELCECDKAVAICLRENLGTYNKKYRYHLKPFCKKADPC
# In short: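 Whole venom (1 mg/mL), alone or preincubated 1:1 (w:w) with compound, was added to Tris-HCl 0.1 M, Ca2+ 0.01 M, pH 8.0, with 4-nitro-3-octanoyloxybenzoic acid substrate. Mixture was kept at 37 °C up to 40 min, reading A425 every 5 min. V0 came from the absorbance increase after 20 min.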
# [3] = test system: MDA-MB-435; assay: Antiproliferative activity against human MDA-MB-435 cells; type: functional, cell-based
# [4] = test system: Bothrops pauloensis; assay: Antiophidic activity against Bothropoides pauloensis venom-induced myotoxicity in Swiss mouse assessed as creatine kinase level at 50 ug preincubated with venom for 30 mins before venom injection measured 2 to 48 hrs post dose; type: functional
# In short: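 Injected mixture was 50 μg venom with 50 μg alkaloid in 50 μL 1% DMSO–PBS (pH 7.2), preincubated 30 min at 37 °C; vehicle controls. Retro-orbital blood was taken at 2, 4, 8, 24 and 48 h. Plasma creatine kinase was measured by UV kit, in U/L (1 U = 1 μmol NADH/min at 37 °C). Mean ± SEM.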
# [5] = test system: HL-60; assay: Antiproliferative activity against human HL60 cells; type: functional, cell-based
# [6] = test system: HCT-8; assay: Antiproliferative activity against human HCT8 cells; type: functional, cell-based
# [7] = Fntinecrotizing activity against Bothropoides pauloensis venom-induced hemorrhage in Swiss mouse assessed as reduction in skin necrotic regions at 50 ug preincubated with venom for 30 mins before venom injection measured 2 hrs post dose; type: ADME, tissue-based, Skin of body; settings: bothrops pauloensis, in vivo
# [8] = test system: Bothrops pauloensis; assay: Antihemorrhagic activity against Bothropoides pauloensis venom-induced hemorrhage in Swiss mouse assessed as decrease in hemorrhagic area at 50 ug preincubated with venom for 30 mins before venom injection measured 2 hrs post dose; type: functional
# In short: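 Mice received 50 μL of 1% DMSO–PBS (pH 7.2) holding 50 μg B. pauloensis venom plus 50 μg alkaloid, preincubated 30 min at 37 °C. Vehicle-only negative controls. Five animals were killed at 2 h, and the inner dorsal skin was photographed. Hemorrhagic area was measured in mm2. Mean ± SEM, ANOVA with Dunnett's test.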
# [9] = test system: Bothrops pauloensis; assay: Antihemorrhagic activity against Bothropoides pauloensis venom-induced hemorrhage in Swiss mouse assessed as reduction in intensity of hemorrhage area at 50 ug preincubated with venom for 30 mins before venom injection measured 2 hrs post dose; type: functional
# In short: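 Venom (50 μg) was premixed with 50 μg alkaloid in 50 μL 1% DMSO–PBS, pH 7.2, and held 30 min at 37 °C before injection. At 2 h, five mice were killed and the inner dorsal skin was imaged. Intensity I = A × (N − H): A is area in mm2, N and H are mean colour intensity of normal and hemorrhagic skin. ANOVA/Dunnett.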
SMILES,Activity [1],inhibition [2],Activity [3],Activity [4],Activity [5],Activity [6],Activity [7],Activity [8],Activity [9]
Cc1ccc(O)cc1CC[C@@H]1[C@@H](O)CC[C@]2(C)[C@@H]3[C@H](C[C@@H]12)N1C[C@@H](C)C[C@H]2O[C@]21[C@H]3C (relative stereo),inactive,inactive,inactive,Active,inactive,inactive,–,–,–
C[C@H]1C[C@H]2O[C@]23[C@@H](C)[C@H]2[C@H](C[C@H]4[C@@H]5CCC6=CC(=O)C=C[C@]6(C)[C@H]5CC[C@]24C)N3C1 (relative stereo),inactive,inactive,inactive,Active,inactive,inactive,Active,Active,Active
C[C@H]1C[C@H]2O[C@]23[C@@H](C)[C@H]2[C@H](C[C@H]4[C@@H]5CCC6=CC(=O)C=C[C@]6(C)C5=CC[C@]24C)N3C1,inactive,inactive,inactive,Active,inactive,inactive,Active,Active,Active
